ChEMBL document CHEMBL1136627, “Discovery of novel neuronal voltage-dependent calcium channel blockers based on emopamil left hand as a bioactive template” (Bioorg Med Chem Lett, 2003)

system: Mus musculus; test: Anti seizure activity was evaluated in the audiogenic seizure model using DBA/2 mice at 10 mg/kg (iv); type: functional
How it was run: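 DBA/2 mice given test compound iv at 10 mg/kg; 5 min later each mouse placed singly under a perspex dome and exposed to sound (100 dB, 11 kHz) continued for 60 s; scored for sound-induced tonic convulsion.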

| SMILES | Protection |
| --- | --- |
| CC(C)C(C#N)(CCCN1CCN(CCOc2ccc(F)cc2)CC1)c1ccccc1 (stereo unspecified) | 100% |

system: not listed separately; test: Neuronal voltage-dependent calcium channel (VDCC) inhibitory activity determined in rat cortical synaptosomes; type: subcellular, Brain
How it was run: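 Rat cortical synaptosomes depolarized with KCl; rise in intracellular Ca2+ measured fluorimetrically with Fura2; IC50 (µM) for inhibition of the KCl-elicited [Ca2+]i elevation; racemic test compounds.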

| SMILES | IC50 |
| --- | --- |
| CC(C)C(C#N)(CCCN1CCN(CCOc2ccccc2F)CC1)c1ccccc1 (stereo unspecified) | 9.3 µM |
| CC(C)C(C#N)(CCCN1CCN(CCOc2ccc(N)cc2)CC1)c1ccccc1 (stereo unspecified) | 13 µM |
| CC(C)C(C#N)(CCCN1CCN(CCOc2cccnc2)CC1)c1ccccc1 (stereo unspecified) | > 16 µM |
| C#CCCCCN1CCN(CCCC(C#N)(c2ccccc2)C(C)C)CC1 (stereo unspecified) | > 16 µM |
| CC(C)C(C#N)(CCCN1CCN(CCO)CC1)c1ccccc1 (stereo unspecified) | > 16 µM |
| CC(C)C(C#N)(CCCN1CCN(c2ccccc2)CC1)c1ccccc1 (stereo unspecified) | > 16 µM |
| CC(C)C(C#N)(CCCN1CCN(CCOc2ccc(C#N)cc2)CC1)c1ccccc1 (stereo unspecified) | 13 µM |
| CC(C)C(C#N)(CCCN1CCN(CCOc2ccccc2C#N)CC1)c1ccccc1 (stereo unspecified) | 16 µM |
| CC(C)C(C#N)(CCCN1CCN(CCc2ccccc2)CC1)c1ccccc1 (stereo unspecified) | 7.7 µM |
| CC(C)C(C#N)(CCCN1CCN(CCOc2ccncc2)CC1)c1ccccc1 (stereo unspecified) | > 16 µM |
| CC(C)C(C#N)(CCCN1CCN(Cc2ccccc2)CC1)c1ccccc1 (stereo unspecified) | 12 µM |
| CC(C)C(C#N)(CCCN1CCN(C)CC1)c1ccccc1 (stereo unspecified) | > 16 µM |
| COc1ccc(OCCN2CCN(CCCC(C#N)(c3ccccc3)C(C)C)CC2)cc1 (stereo unspecified) | 9.6 µM |
| CC(C)C(C#N)(CCCN1CCNCC1)c1ccccc1 (stereo unspecified) | > 16 µM |
| CC(C)C(C#N)(CCCN(C)CCc1ccccc1)c1ccccc1 (stereo unspecified) [EMOPAMIL] | 28 µM |
| CC(C)C(C#N)(CCCN1CCN(CCOc2ccccn2)CC1)c1ccccc1 (stereo unspecified) | > 16 µM |
| CC(C)C(C#N)(CCCN1CCN(CCOc2ccc(N(C)C)cc2)CC1)c1ccccc1 (stereo unspecified) | > 16 µM |

The remaining lines, values ahead:

| IC50 | SMILES |
| --- | --- |
| 5.9 µM | CC(C)C(C#N)(CCCN1CCN(CCOc2ccc(F)cc2)CC1)c1ccccc1 (stereo unspecified) |
| 7.7 µM | CC(C)C(C#N)(CCCN1CCN(CCOc2cccc(C#N)c2)CC1)c1ccccc1 (stereo unspecified) |
| 7.5 µM | CC(C)C(C#N)(CCCN1CCN(CCOc2ccc([N+](=O)[O-])cc2)CC1)c1ccccc1 (stereo unspecified) |
| 6.2 µM | CC(C)C(C#N)(CCCN1CCN(CCOc2cccc(F)c2)CC1)c1ccccc1 (stereo unspecified) |
| 3.4 µM | CC(C)C(C#N)(CCCN1CCN(CCOc2ccc(Cl)cc2)CC1)c1ccccc1 (stereo unspecified) |
| 5.2 µM | CC(C)C(C#N)(CCCN1CCN(CCOc2ccc(F)c(F)c2)CC1)c1ccccc1 (stereo unspecified) |
| 2.5 µM | CC(C)C(C#N)(CCCN1CCN(CCOc2cccc3ccccc23)CC1)c1ccccc1 (stereo unspecified) |
| 4.5 µM | CC(C)C(C#N)(CCCN1CCN(CCCc2ccccc2)CC1)c1ccccc1 (stereo unspecified) |
